SENP8 block-1: SENP8 protease inhibitors, primary screen, biochemical, luminescence | purified SENP8, Z-RLRGG-aminoluciferin cleavage | inhibition, % at 10 µM | 1.2% of 330,000 active | AID 2540, 2010; in the data active = inhibition above about 50%
Target sequence (Q96LD8 whole entry, looked up): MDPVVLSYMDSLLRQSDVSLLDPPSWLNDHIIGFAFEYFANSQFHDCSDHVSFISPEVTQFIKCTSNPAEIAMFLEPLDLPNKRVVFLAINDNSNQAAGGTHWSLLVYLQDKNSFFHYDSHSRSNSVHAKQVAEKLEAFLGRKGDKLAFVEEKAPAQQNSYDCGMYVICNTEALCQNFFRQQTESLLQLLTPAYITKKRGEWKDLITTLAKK
UBC13 polyUb: UBC13 polyubiquitin chain formation inhibitors, primary screen, biochemical, TR-FRET, uHTS. Ubiquitin-conjugating enzyme E2 N (Homo sapiens), P61088. inhibition, % at 20 µM. 0.47% of 330,000 active. AID 485273, 2010; in the data active = inhibition above about 45%, passing the limit was not always enough
Target sequence (P61088 whole entry, looked up): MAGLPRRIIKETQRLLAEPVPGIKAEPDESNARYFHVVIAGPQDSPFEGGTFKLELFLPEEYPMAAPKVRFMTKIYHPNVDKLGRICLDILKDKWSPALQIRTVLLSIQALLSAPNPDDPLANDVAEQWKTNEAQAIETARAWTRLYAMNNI
SENP8 block-2: human SENP8 protease inhibitors, primary screen, biochemical, fluorescence, Nedd8 protein substrate, uHTS; Sentrin-specific protease 8 (Homo sapiens), Q96LD8; recombinant SENP8; inhibition, % at 20 µM; 0.64% of 360,000 active; AID 602440, 2012; in the data active = inhibition mostly above about 40%, no sharp cut-off; inactive = mostly below about 27%
SENP7 block: SENP7 protease inhibitors, primary screen, biochemical, luminescence, uHTS; Sentrin-specific protease 7 (Homo sapiens), Q9BQF6; recombinant SENP7, Z-RLRGG-aminoluciferin luminescence, 40 min; inhibition, % at 5 µM; 1.5% of 330,000 active; AID 434973, 2010;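 active = inhibition above about 50% at the single test dose, limit read from the data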
SENP6 inh: SENP6 protease inhibitors, primary screen, biochemical, luminescence, uHTS; Sentrin-specific protease 6 (Homo sapiens), Q9GZR1; Recombinant SENP6 catalytic domain, aminoluciferin luminescence; inhibition, % at 10 µM; 1.8% of 330,000 active; AID 2599, 2010;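 active = inhibition above about 50% at the single tested dose, limit read from the data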
Apaf1 inhib: inhibitors of human Apaf-1 apoptosome, primary screen, biochemical, DEVD-Rh110 fluorescence, uHTS; reconstituted apoptosome caspase-3 activity; inhibition, % at 20 µM; 0.71% of 330,000 active; AID 489030, 2010; active = inhibition of at least 40% at 20 µM
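Material: reconstituted apoptosome with Apaf-1, cytochrome c, caspase-9, procaspase-3, dATP. Technique: Rh110 fluorescence intensity. Buffer or medium: pH 7.5 Hepes buffer with CHAPS, BSA, DTT. Times: 30 min plus 50 min, RT.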
A number is an active result; – = inactive; · = not tested or not shown. An excerpt weighted towards active compounds, which were near 3% of everything screened.

SMILES | SENP8 block-1 | UBC13 polyUb | SENP8 block-2 | SENP7 block | SENP6 inh | Apaf1 inhib
COC(=O)CCC(=O)OC1(C)C(=O)C=C2C=C(C3CC3)N(CC(C)C)C=C2C1=O (stereo not given) | – | – | · | – | – | 53.3
COc1ccc(C(=O)/C(C#N)=N/Nc2ccc([N+](=O)[O-])cc2)cc1 | – | – | 40 | – | – | –
Cc1ccc(S(=O)(=O)N2[C@H](CC(=O)Oc3ccccc3)OC[C@@H]2C(C)C)cc1 | · | · | – | · | · | ·
O=C1c2ccccc2C(=O)c2c1cccc2N1CCCC1 | · | · | 46.3 | · | · | ·
CCCCCCN1C[C@H](n2cc(C3CC3)nn2)[C@@H](O)C[C@@H]1c1ccc(Cl)cc1 | · | · | – | · | · | ·
CC(OC(=O)CCNS(=O)(=O)c1ccc(Cl)cc1)C(=O)N(C)Cc1ccccc1 (stereo not given) | · | · | – | · | · | ·
Cn1cccc1/C=C1\SC(=S)N(NC(=O)c2ccc(F)cc2)C1=O | – | – | 52 | – | – | –
Cc1ccc(S(=O)(=O)N(C)C[C@@H]2OCc3cnnn3CCCC(=O)N([C@@H](C)CO)C[C@H]2C)cc1 | · | · | – | · | · | ·
CCCC[C@@H]1Cc2[nH][nH]c(=O)c2[C@H](c2ccc(C(C)C)cc2)O1 | · | · | – | · | · | ·
CCCN1CCC(C(=O)NC(c2ccc(Cl)cc2)c2ccsc2)CC1 (stereo not given) | · | · | – | · | · | ·
COc1ccc(C(CNC(=O)C2CC(=O)N(Cc3ccccc3)C2)N2CCOCC2)cc1 (stereo not given) | – | – | – | – | – | –
CC(=O)Oc1cc2cccc(OC(C)=O)c(=O)c2c(OC(C)=O)c1OC(C)=O | – | – | 44 | – | – | –
O=C(CC1Nc2ccccc2NC1=O)NCCc1ccccc1 (stereo not given) | – | – | – | – | – | –
Cc1ccnn1CC(=O)N/N=C/c1ccc([N+](=O)[O-])s1 | – | – | – | – | 51 | –
Cc1ccc(S(=O)(=O)N2C[C@H]3C(=O)C[C@@H](c4ccc(Cl)cc4)N(S(=O)(=O)c4ccc(C)cc4)[C@H]3C[C@H]2c2ccccc2)cc1 | · | · | – | · | · | ·
COc1ccc(NC(=O)/C(C#N)=C\c2ccc(N3CCOCC3)o2)cc1 | – | – | 45.0 | – | – | –
CC(=O)c1cccc(NC(=O)c2cc(-c3ccc(C)cc3)on2)c1 | – | – | – | – | – | –
O=C(Nc1cc(Cl)ccc1Cl)c1noc2c1CCCC2 | – | – | – | – | – | –
c1ccc2sc(-n3cc(C4CCCCC4)nn3)nc2c1 | · | · | – | · | · | ·
Cc1ccccc1Nc1nc(N)nc(COC(=O)c2ccc3c(c2)OCCO3)n1 | · | · | – | · | · | ·
Cn1c(N=NC(=O)c2ccccc2)c(O)c2ccccc21 | – | – | – | – | 69.8 | –
Nc1ccc(N)c(C(=O)O)c1 | – | – | – | – | – | 67
CC(=O)OC1=C(O)C(=O)c2ccccc2C1=O | – | – | · | – | – | 59
Cc1ccc(C(=O)/C=C\C(=O)c2ccc(C)cc2)cc1 | · | · | – | · | · | ·
CCOC(=O)c1c(C)[nH]c(N=Nc2ccccc2)c1C | – | – | 44 | – | – | –
SMILES | SENP8 block-1 | UBC13 polyUb | SENP8 block-2 | SENP7 block | SENP6 inh | Apaf1 inhib
O=C(CCCCCn1c(SCC(=O)c2ccccc2)nc2ccccc2c1=O)NCc1ccco1 | – | – | – | – | – | –
Cc1cccc2nc(COc3ccc4ccccc4c3Br)cn12 | – | – | – | – | 57 | –
O=[N+]([O-])c1ccccc1OCc1nc(-c2cccs2)no1 | – | – | – | – | – | –
COC(=O)c1ccccc1N/C=C1\CCc2c(c(C)nn2-c2ccccn2)C1=O | – | – | – | – | – | 69.3
C[C@@H]1CN([C@@H](C)CO)C(=O)CCCn2cc(nn2)CO[C@H]1CN(C)S(=O)(=O)c1ccc(C#N)cc1 | · | · | – | · | · | ·
O=[N+]([O-])c1cc(/C=N/N2CCN(C3c4ccccc4-c4ccccc43)CC2)ccc1Cl | – | – | 47.0 | – | – | –
COc1ccc(-n2ncc3c(N4CCN(c5cccc(C)c5C)CC4)ncnc32)cc1 | – | – | – | – | – | –
O=[N+]([O-])c1cc(CN2CCN(c3ccccc3)CC2)c(O)c2ncccc12 | – | – | 48 | – | – | –
CO/N=C/C(=N\Nc1ccc(C)cc1)C(=O)c1ccc(OC)cc1 | – | – | 51 | – | – | –
O=C1NC[C@H](CCCCN2C[C@H](Cc3ccccc3)N(CCc3ccccc3)C(=O)C2=O)N(CCC2CCCCC2)C1=O | · | · | – | · | · | ·
C#CCOc1ccc(/C=C2/C(=O)N(c3ccc(S(N)(=O)=O)cc3)N=C2C)cc1OC | · | · | 63 | · | · | ·
Cc1cccc(NC(=O)/C=C/c2ccc(Cl)cc2)n1 | 68 | – | – | 86 | 84 | –
CC(C)n1c(=O)c2ccccc2n1S(C)(=O)=O | · | · | – | · | · | ·
Cc1ccccc1Nc1nc(-c2sc(NC(=O)c3ccccc3)nc2C)cs1 | 61 | 93 | · | 61 | 80 | –
O=C(NC1CC1)c1ccc(CSCc2ccc(Cl)cc2)o1 | · | · | – | · | · | ·
O=c1[nH]c(CN2CCN(c3ccccc3)CC2)nc2scc(-c3ccccc3)c12 | – | – | – | – | – | –
CCc1ccc(/C=C2\SC(=S)N(CCCC(=O)NCCCN3CCOCC3)C2=O)cc1 | · | · | – | · | · | ·
Cc1ccc(C(=O)c2coc3ccc(O)c(Cl)c23)cc1 | – | – | – | – | – | –
O=C(Nc1nc2cc3c(cc2s1)OCCO3)c1cccs1 | 94 | – | – | 98 | 96 | –
COc1ccc(CCNC(=O)c2ccc3nc(-c4ccco4)c(-c4ccco4)nc3c2)cc1OC | – | – | – | – | – | 56
CC(=O)[C@@H]1[C@@H]2C(=O)N(Cc3ccccc3)C(=O)[C@@H]2C2c3ccccc3C=CN21 (stereo not given in full) | – | – | – | – | – | 67.4
COc1cc(/C=C2/C(=O)N(c3ccccc3)N=C2C)ccc1OS(=O)(=O)c1ccccc1 | – | – | · | – | – | 95
COc1ccccc1N1CCN(C(c2ccc(N(C)C)cc2)c2nnnn2CCc2ccccc2)CC1 (stereo not given) | – | – | 47 | – | – | –
C=CCC[C@H](Cc1ccc(F)cc1)C(=O)OC[C@H]1CCCN1C(=O)[C@@H](CC=C)CC(=O)NCCO | – | – | – | – | – | –
CCc1nnc(NC(=O)c2ccc(COc3ccccc3Cl)o2)s1 | – | – | – | – | – | –
CC1=NN(c2ccccc2)C(=O)C1=C(C)C | – | – | 41.3 | – | – | –
O=C(O)c1cc(NN=Nc2ccc(Br)cc2)cc([N+](=O)[O-])c1 | – | – | – | – | 52 | –
CN(C)C(=O)c1c(NC(=O)c2ccco2)sc2c1CCCCC2 | – | – | – | – | – | –
